Screening results as filed in PubChem BioAssay.
STAT3 act: STAT3 signaling activation | U3A cells, IL-6 STAT3-luciferase reporter, luminescence; 100% = signal with IL-6 EC80 alone | activation (% of control), % at 5.6 µM | AID 871 | actives 0.91% (n = 190,000);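 active = activation above the screen-wide mean of compound activation plus 3 SD, cut at about 130% in these data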;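 also: 0% = background luminescence of wells with medium and substrate only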
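Material: STAT3-luciferase reporter U3A cells. Controls: IL-6-treated wells, 100% activation. Read-out: % activation versus median of IL-6-stimulated wells. Probe or stimulus: IL-6 stimulus at 33 ng/mL final. Timing: compound 1 h, then IL-6 6 h at 37 °C. Signal: reporter luminescence signal.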
APP 5'UTR act: activates APP 5'UTR luciferase reporter; actives 1% (n = 190,000); activation, % at 2 µM; AID 1276; SH-SY5Y APP 5'UTR luciferase reporter, luminescence; zero percent = DMSO vehicle wells;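 active = activation above a set limit, based on mean plus 3 SD of controls, cut at about 140% in these data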
STAT1 inh: reduces IFN-gamma driven STAT1 reporter signal | NIH 3T3 STAT1-luciferase reporter, luminescence | AID 920 | inhibition, % at 5.5 µM | actives 0.35% (n = 200,000);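 active = inhibition above a set limit, the mean inhibition across all tested compounds plus 3 SD, cut at about 34% in these data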;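 also: 0% = IFN-gamma with DMSO and 100% = IFN-gamma with 300 µM nifuroxazide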
STAT3 blocker: reduces IL-6 driven STAT3 reporter signal | actives 0.89% (n = 190,000) | inhibition, % at 5.5 µM | U3A cells, IL-6 STAT3-luciferase reporter, luminescence; host cell line lacks STAT1 | AID 862;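 active = inhibition above the mean inhibition across all screened compounds plus 3 SD, cut at about 44% in these data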;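 also: 0% = DMSO only wells and 100% = 100 µM nifuroxazide control wells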
STAT1 act: activators of IFN-gamma induced STAT1 signaling. NIH 3T3 STAT1-luciferase reporter, luminescence; 100% = IFN-gamma alone, no compound. activation (% of control), % at 5.5 µM. actives 2.6% (n = 200,000). AID 932;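 active = activation above the screen-wide mean activation plus 3 SD, cut at about 130% in these data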;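 also: raw ratio to IFN-gamma control signal so 100% means no change and 0% no light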
NF-kB expr up: raises NF-kB expression in human neuronal cells. actives 1.6% (n = 190,000). NF-kB reporter expression; hits give high values. fold change at 12.5 µM; in the data active = fold change above about 3.3
STAT1 activ conf: STAT1 activation, confirmation assay. shares compounds with STAT1 act. activation (% of control), % at 5.7 µM. NIH 3T3 STAT1-luciferase reporter, IFN-gamma potentiation, luminescence; 100% = IFN-gamma EC80 alone, no compound. AID 1262. actives 97% (n = 1,200);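 active = activation above a set limit carried over from the earlier primary STAT1 screen, cut at about 140% in these data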;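 also: simple ratio to median IFN-gamma plus DMSO wells so 0% means no light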
NFkB act STAT1ct: activates NF-kappaB, counter-screen to STAT1 activators; HEK293T NF-kB luciferase reporter, TNF-alpha stimulated, luminescence; 100% = TNF-alpha with vehicle only; shares compounds with STAT1 act; activation (% of control), % at 5.7 µM; actives 43% (n = 1,200);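 active = activation above the mean of solvent-only control wells plus 3 SD, set per campaign, cut at about 130% in these data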;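 also: TNF-alpha given at a submaximal dose yielding about 80% of full reporter signal; values are well signal over median control so 100% means no change and 0% no light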
STAT3 act 2: activates human STAT3, counter-screen to STAT1 activators. shares compounds with STAT1 act. U3A cells STAT3-luciferase reporter, IL-6, luminescence; cells lack STAT1; 100 = IL-6 alone, no compound effect. activation (% of control), % at 5.7 µM. actives 46% (n = 1,200). AID 1316;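 active = activation above the solvent-only control well mean plus 3 SD, set per plate batch, cut at about 110% in these data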;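 also: 0% = no luminescence and 100% = median IL-6 plus DMSO wells; higher means more STAT3 reporter activation so hits are non-selective activators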
* hit, by the source's call; . = no result shown. The list is not random: actives were taken first. Their share in the collection is about 4.9%.

SMILES | STAT3 act | APP 5'UTR act | STAT1 inh | STAT3 blocker | STAT1 act | NF-kB expr up | STAT1 activ conf | NFkB act STAT1ct | STAT3 act 2
Cc1ccccc1C(=O)O/N=C1\CCS(=O)(=O)c2sccc21 | 93.0 | 0.4 | -130.4 | 12.3 | 219.9* | 5.85* | 224.8* | 146.2* | 110.9*
COc1ccc(-c2cc(=O)c3cc(OC)ccc3[nH]2)cc1 | 66.3 | 126.1 | -58.2 | 37.5 | 152.9* | 4.72* | 165.1* | 103.3 | 100.9
c1ccc2sc(Nc3nc4cc5c(cc4s3)OCO5)nc2c1 | 99.8 | 195.0* | -97.6 | 0.2 | 187.0* | 4.65* | 264.0* | 149.4* | 123.8*
COc1ccc(/C(N)=N/OC(=O)CCc2ccccc2)cc1OC | 105.0 | -8.7 | -29.8 | -1.3 | 125.3 | 1.08 | . | . | .
CCOC(=O)c1sc(NC(=O)c2ccc(C)s2)cc1C | 85.0 | 171.5* | -81.8 | 21.2 | 174.7* | 3.02 | 193.0* | 137.6* | 94.5
COc1ccc(OC)c(Nc2ncnc3c2cnn3-c2ccccc2)c1 | 92.8 | 14.3 | -9.0 | 12.3 | 107.2 | 1.68 | . | . | .
COc1ccc(C(=O)Nc2ccc(N3CCN(C(=O)c4ccccc4)CC3)cc2)cc1[N+](=O)[O-] | 79.9 | 2.9 | 1.8 | 30.4 | 97.1 | 1.02 | . | . | .
COc1ccc(C(=O)NC(=S)Nc2ccccc2F)cc1 | 96.3 | 116.4 | -65.5 | 1.9 | 158.2* | 3.01 | 170.9* | 133.8* | 99.6
CCCOc1ccc(C(=O)NCC(C)(C)N2CCOCC2)cc1 | 102.6 | 24.4 | 1.9 | 1.8 | 98.1 | 1.02 | . | . | .
O=C(O)c1ccc(Nc2ncnc3c2cnn3Cc2ccccc2)cc1 | 104.9 | 0.8 | -2.1 | 2.1 | 101.7 | 1.03 | . | . | .
CCc1cc(CNC(=O)CCc2nnc(CCCc3ccccc3)o2)on1 | 111.3 | 69.8 | -65.3 | -9.6 | 158.0* | 3.4* | 168.1* | 124.7 | 115.1*
CCOC(=O)c1c(C)nc2c3ccccc3ccn12 | 113.7 | 160.3* | -57.4 | -12.5 | 153.0* | 5.01* | 201.9* | 131.5 | 119.7*
COc1ccc(-c2cc(CNC(=O)CN3CCN(C)CC3)on2)cc1 | 107.7 | 8.8 | 23.2 | -3.7 | 78.7 | 1.02 | . | . | .
O=C(CCc1nnc(CCCc2ccccc2)o1)N1CCCCCC1 | 105.5 | 75.5 | -61.1 | -1.8 | 153.4* | 2.32 | 142.4* | 121.8 | 107.5
CC(=O)Nc1cccc(-c2csc(Nc3cc(C)ccn3)n2)c1 | 110.3 | 138.4* | -57.6 | -4.2 | 151.6* | 2.4 | 174.3* | 129.8 | 114.7*
COc1cc(C(=O)NCCCNc2nc3cc(C)c(C)cc3cc2C#N)cc(OC)c1OC | 86.7 | 3.5 | -4.7 | 21.1 | 102.3 | 1.26 | . | . | .
C/C=C1\C(OC2OC(CO)C(O)C(O)C2O)OC=C(C(=O)OC)C1CC(=O)OCC1C(C)C(OC(=O)CC2C(C(=O)OC)=COC(OC3OC(CO)C(O)C(O)C3O)/C2=C\C)CC1C(CO)CO (stereo not drawn) | . | 4.6 | -3.1 | . | 101.7 | 1.09 | . | . | .
CC(C)(C)n1ncc2c(=O)n(CC(=O)NCc3ccc(F)cc3)cnc21 | 104.8 | 169.1* | -65.2 | -3.6 | 159.7* | 3.49* | 198.9* | 119.4 | 126.9*
CCC1(c2ccc(F)cc2)NC(=O)N(CC(=O)Nc2ccc(-c3nc4ccc(C)cc4s3)cc2)C1=O (stereo not drawn) | 96.6 | 214.0* | -79.1 | 4.3 | 169.4* | 1.06 | 201.4* | 133.0 | 112.5*
N#CCc1ccc(NC(=O)/C=C/c2ccc([N+](=O)[O-])o2)cc1 | 83.4 | -56.1 | -231.0 | 23.3 | 311.9* | 1.23 | 129.6* | 154.8* | 101.9
Cc1ccc(CNc2ccc3c(c2)ncn3C(C)(C)C)cc1 | 110.1 | 164.6* | -76.0 | -2.1 | 167.1* | 2.92 | 198.4* | 134.8* | 128.2*
O=C(Nc1ccc(NC(=O)c2cccs2)cn1)c1ccccc1 | 85.3 | 136.1* | -58.9 | 19.5 | 153.4* | 3.83* | 200.6* | 132.6 | 114.7*
N/C(=N\c1nc2ccccc2o1)NC(=O)c1ccccc1NC(=O)c1ccccc1 | 87.2 | 2.8 | 3.5 | 20.0 | 96.8 | 1.25 | . | . | .
CCOc1cc(N2CCOCC2)c(OCC)cc1NC(=O)CSc1ncn[nH]1 | 104.9 | -4.0 | 0.3 | -3.5 | 99.1 | 1.22 | . | . | .
O=C(NC1CCS(=O)(=O)C1)c1cc(-c2ccccc2)nc2ccccc12 (stereo not drawn) | 102.4 | 3.1 | 2.7 | -0.4 | 96.9 | 0.98 | . | . | .
SMILES | STAT3 act | APP 5'UTR act | STAT1 inh | STAT3 blocker | STAT1 act | NF-kB expr up | STAT1 activ conf | NFkB act STAT1ct | STAT3 act 2
O=C(CSc1ccccc1C(=O)O)NCC1CCCCC1 | 102.1 | 7.8 | -2.4 | 1.3 | 100.5 | 1.11 | . | . | .
Cc1ccc(C(=O)c2cc([N+](=O)[O-])ccc2N2CCOCC2)cc1 | 95.0 | -93.2 | 3.4 | 5.3 | 97.0 | 2.11 | . | . | .
Cc1c(NC2(C#N)CCCCC2)c(=O)n(-c2ccccc2)n1C | 100.8 | -1.6 | 0.5 | 1.4 | 100.1 | 1.06 | . | . | .
O=c1c2cc(NC(=S)NCc3ccccn3)ccc2nc2n1CCCCC2 | 98.1 | 10.9 | -3.0 | 4.1 | 100.4 | 1.15 | . | . | .
Cc1nc(NC(=O)c2ccc3c(c2)OCO3)ccc1Br | 93.6 | 105.9 | -62.4 | 13.8 | 155.7* | 3.98* | 169.4* | 127.0 | 97.1
COc1ccc2cc3c(N)c(C(=O)N4CCCC4)sc3nc2c1 | 90.3 | 120.5 | -62.2 | 17.7 | 156.8* | 1.32 | 116.8 | 106.5 | 99.4
Cc1ccc2cc(C)c3nnc(SCC(=O)c4cccs4)n3c2c1C | 109.1 | 6.9 | 12.3 | -10.0 | 89.0 | 1.43 | . | . | .
CC1CCc2c(sc(Nc3nc4c(F)cccc4s3)c2C(N)=O)C1 (stereo not drawn) | 110.4 | 12.6 | 3.5 | -8.6 | 96.8 | 1.12 | . | . | .
CCOC(=O)c1sc(NC(=O)Nc2ccc(F)cc2)nc1C | 102.9 | 120.9 | -67.3 | -5.9 | 159.9* | 5.27* | 235.8* | 135.1* | 112.4*
CC(=O)Nc1ccc(NC(=O)c2ccco2)cc1 | 106.8 | 16.1 | -7.8 | -2.2 | 107.2 | 1.13 | . | . | .
CCc1nc2ccccc2c(NC(=O)CN2CC(C)CC(C)C2)c1C (stereo not drawn) | 96.2 | 20.0 | 12.6 | 6.7 | 86.9 | 0.61 | . | . | .
Cc1sc2ncnc(NCC3CCCO3)c2c1C (stereo not drawn) | 80.7 | 7.2 | 19.4 | 26.0 | 82.3 | 0.74 | . | . | .
N#CCn1cnc2sc(-c3ccccc3)cc2c1=O | 93.9 | 18.9 | -27.1 | 11.4 | 123.1 | 1.69 | . | . | .
Cc1ccc(-n2c(C)cc(C(=O)CSc3nnnn3C)c2C)cc1 | 83.9 | 168.1* | -67.2 | 20.9 | 161.5* | 5.38* | 200.5* | 129.7 | 114.0*
O=C(NCCSc1ccccc1)c1ccc(Br)cc1 | 98.3 | 179.5* | -63.9 | 2.9 | 157.2* | 10.1* | 205.5* | 116.1 | 111.5*
